# Data as given in article PMC4113001 (Biochimica et biophysica acta, 2011).
# Assays:
# [1] = target: T1, CRBPII (Rattus norvegicus, UniProt P06768); type: binding; settings: excitation spectra pre- and post-column
# T1 sequence (P06768 1-134): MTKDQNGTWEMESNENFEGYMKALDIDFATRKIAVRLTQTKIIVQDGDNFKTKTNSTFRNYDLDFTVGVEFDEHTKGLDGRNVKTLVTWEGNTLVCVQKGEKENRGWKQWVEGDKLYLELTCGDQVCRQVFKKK
# Method in brief: (§1)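 Sephadex G-50 (fine) was equilibrated for several days in 20 mM KH2PO4, 100 mM KCl, pH 7.4. Small syringe columns were poured, a separate one for each protein–ligand pair. E. coli-expressed, FPLC-purified protein carried bound retinol. Excitation spectra of the complex were recorded before and after passage, with roughly equivalent free retinol in buffer as reference. Blanks were subtracted.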
# [2] = target: T2, CRBPI (Rattus norvegicus, UniProt P02696); type: binding; settings: excitation spectra pre- and post-column
# T2 sequence (P02696 1-135): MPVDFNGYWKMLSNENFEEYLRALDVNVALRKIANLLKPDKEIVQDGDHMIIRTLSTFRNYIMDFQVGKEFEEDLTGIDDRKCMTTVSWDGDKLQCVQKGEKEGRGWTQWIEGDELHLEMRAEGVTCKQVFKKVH
# Method in brief: as §1
# [3] = target: T2, CRBPI; assay: Fluorescence titration binding of retinoids to CRBPI; settings: for affinity of CRBPI compared to CRBPII (fold stronger): ratio of Kd′ values CRBPII/CRBPI
# [4] = target: CRBPI and II; settings: 19F NMR estimate; cited from earlier work
SMILES,elution of complex with CRBPII through Sephadex G-50 [1],elution of complex with CRBPI through Sephadex G-50 [2],CRBPI affinity for 9-cis-retinol relative to all-trans- and 13-cis-retinol (fold lower) ([3]; ratio of Kd′ values),affinity of CRBPI compared to CRBPII (fold stronger) [3],Kd′ value of CRBPI relative to CRBPII (fold less) [4]
CC1=C(/C=C/C(C)=C\C=C\C(C)=C\CO)C(C)(C)CCC1 [9-cis-retinol],eluted bound,eluted bound,~ 3 fold,~ 6 fold,
CC1=C(/C=C/C(C)=C/C=C/C(C)=C/CO)C(C)(C)CCC1 [all-trans-retinol],bound,bound,,~ 3 fold,10–100 fold
